Screens as filed in PubChem.
The list is a sample of the results.
Apaf1 activ = activators of human Apaf-1 apoptosome; O14727; Apaf-1 apoptosome caspase-3 activation, DEVD-Rh110 fluorescence; stronger effect = lower value; activity change, negative = activation, % at 20 µM; actives 0.31% (n = 330,000);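 active = activity change at or below -40% at 20 µM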
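system = biochemical Apaf-1 apoptosome reconstitution | buffer or medium = 20 mM HEPES pH 7.5 with CHAPS, BSA | also added = dATP and cytochrome c as apoptosome triggers, (Z-DEVD)2-Rh110 substrate | incubation = 30 min compound preincubation and 50 min reaction, both room temperature | measured by = fluorescence, 540 nm emission, 480 nm excitation | read-out basis = Caspase-3 cleavage activity downstream of Apaf-1 activation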
Rh110 interf act = Rh110 signal interference in Apaf-1 activator counter-screen. shares compounds with Apaf1 activ. Rh110 fluorescence interference, quenched caspase reaction, Ex480/Em540. fluorescence interference (activity change), % at 20 µM, hits read low. 980 tested, under 10 active. AID 504616;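 active = mean activity change at or below -40% when tested at 20 µM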
Apaf-1 act conf = confirmation of human Apaf-1 activators. shares compounds with Apaf1 activ. reconstituted apoptosome caspase-3 activity, DEVD-Rh110 fluorescence; stronger effect = lower value. activity change, negative = activation, % at 20 µM. actives 5% (n = 980);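 active = mean activity change at or below -40%, meaning activation of 40% or more, at 20 µM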
The depositor's hits bear a star; . = no result shown.

SMILES | Apaf1 activ | Rh110 interf act | Apaf-1 act conf
CCSc1nsc(NC(=O)Nc2ccc(F)cc2F)n1 | -95* | 6 | 16
Nc1nnc2c(n1)CCCC2 | 83 | . | .
COc1ccc(-n2nc3c(N4CCC(C(=O)NCc5ccccc5C)CC4)nnc(C)c3c2C)cc1 | 59 | . | .
CC[C@]12c3[nH]c4ccc(OC)cc4c3CCN1C(=O)C(CC(=O)NC/C=C(\C)CCC=C(C)C)C[C@@H]2C(=O)N1CCN(C(=O)c2ccco2)CC1 (stereo partly drawn) | 40 | . | .
NC(=O)N(CCC(=O)O)c1ccccc1 | -47* | -12 | -17
CN(C)CCNC(=O)c1ccc(COc2ccc(Cl)cc2Cl)cc1 | 46 | . | .
CCOC(=O)c1[nH]c(COC(=O)c2ccccc2NC(=O)c2ccco2)c(C(=O)OCC)c1C | -383* | 9 | 11
Cc1c(C)n(CC(O)CN2CCN(C)CC2)c2ccccc12 (stereo not drawn) | -67* | 8 | 18
CN1CCN(CC(=O)N2CCn3c4c(c5cc(C6CCCCC6)ccc53)CCCC42)CC1 (stereo not drawn) | 58 | . | .
COc1ccnc(Oc2ccc(F)cc2)c1C#N | -47* | 4 | -1
CCN1CCN(CCNC(=O)c2ccc(/C=C3\Sc4ccccc4N(Cc4ccccc4F)C3=O)cc2)CC1 | 41 | . | .
Cc1cc(C)cc(NC2=C(N)C(=O)c3ccccc3C2=O)c1 | 74 | . | .
Cc1ccsc1C(=O)OCC(=O)Nc1c(C)n(C)n(-c2ccccc2)c1=O | -77* | 3 | 9
CCc1ccccc1N1CSC2=C(C#N)C(c3cc(OC)c(OC)cc3OC)CC(=O)N2C1 (stereo not drawn) | 43 | . | .
O=C(c1ccco1)[C@@H]1[C@@H]2C(=O)N(c3ccccc3)C(=O)[C@@H]2C2c3ccccc3C=CN21 (stereo partly drawn) | 86 | . | .
CCCCC(CC)COC(=O)C(C#N)=C(c1ccccc1)c1ccccc1 (stereo not drawn) | -232* | 1 | 3
COC(=O)c1ccc(NC(=O)c2ccc(NC(=O)c3ccco3)cc2)cc1 | 44 | . | .
Cc1ccc(-n2nc3ccc(N)cc3n2)cc1 | 82 | . | .
O=C(Cn1cc2c(n1)CCCC2)NCCCN1CCCC1 | 41 | . | .
CCn1c(SCC(=O)N/N=C/C=C\c2ccco2)nc2ccccc21 | 47 | . | .
C(=Nc1cccc2c(N=Cc3ccco3)cccc12)c1ccco1 | 92 | . | .
Cc1[nH]n(-c2ccccc2)c(=O)c1C(c1cccc([N+](=O)[O-])c1O)c1c(C)[nH]n(-c2ccccc2)c1=O | 88 | . | .
C#CCOCCOCCOCCNc1nc(N2CCN(C(=O)CCCCCCCCCCNC(=O)[C@H](CCCCN)n3cc(CCO)nn3)CC2)nc(N2CCN(C(=O)CCCCCCCCCCNC(=O)[C@H](CCCCN)n3cc(C[C@@H](C)CC)nn3)CC2)n1 | 68 | . | .
Cc1[nH]n(-c2ccccc2)c(=O)c1/C=N/NC(=O)c1cccc(F)c1 | 62 | . | .
COc1ccc(CN2C(=O)Cc3c2nc(N)c2c(N)nc(N4CCOCC4)c(C#N)c32)cc1 | 86 | . | .
SMILES | Apaf1 activ | Rh110 interf act | Apaf-1 act conf
CCCCCc1cc(=O)oc2c(C(CCN(CC)CC)c3ccc(OC)cc3)c(OC)cc(OC)c12 (stereo not drawn) | 61 | . | .
COc1cccc(/C=N/NC(=O)NC23CC4CC(CC(C4)C2)C3)c1O | 40 | . | .
O=C(CCC1N=C2c3ccccc3N=C(SCc3ccc(Cl)cc3)N2C1=O)NCc1ccco1 (stereo not drawn) | 41 | . | .
CCOc1ccccc1NC(=O)COc1ccc2ccc(=O)oc2c1 | -87* | 3 | 3
CCOC(=O)N1CCc2c(sc3c2C(=O)NC(c2ccccc2)N3)C1 (stereo not drawn) | 81 | . | .
CCN1/C(=C/C=C/C=C/c2sc3ccccc3[n+]2CC)Sc2ccccc21 | 80 | . | .
Cc1ccccc1NC(=S)Nc1cccc2cnccc12 | 91 | . | .
COc1ccc(/C=C/C(=O)OCC(=O)N2CCCC2)c(OC)c1 | -40* | 7 | 15
CCCCc1ccc(NC(=O)c2ccc(NS(C)(=O)=O)cc2)cc1 | -102* | 3 | 13
CN1CCN(c2ccc(S(=O)(=O)N3CCCCC3)cc2NC(=O)c2ccc3ccccc3c2)CC1 | -155* | 4 | 8
O=C(/C=C/c1ccc(-c2ccccc2[N+](=O)[O-])o1)c1ccco1 | 43 | . | .
Cc1ccc(F)c(NC(=S)Nc2cccc3ccccc23)c1 | 78 | . | .
O=C(CSc1c[nH]c2ccccc12)N1CCOCC1 | -42* | 19 | 14
COc1ccc(OC)c2c1C(=O)c1ccccc1C2=O | 63 | . | .
Cc1ccc(NC(=O)c2ccc(CN3CCc4ccccc4C3)cc2)cc1 | 48 | . | .
COc1ccccc1/C=C1/C(=O)N(c2ccccc2)N=C1C | 93 | . | .
O=C1C(NS(=O)(=O)c2cccs2)=C(N2CCN(Cc3ccccc3)CC2)C(=O)c2ccccc21 | 51 | . | .
COc1ccc(N=C2C(=Nc3ccc(OC)cc3)N(c3ccc(OC)cc3)C(=S)N2c2ccccc2)cc1 | 75 | . | .
CN(c1ccccc1)c1cc(Br)nc(Br)c1 | -47* | 11 | 10
CC(/C=N/NC(=O)Cc1cc(=O)[nH][nH]1)=C\c1ccccc1 | 60 | . | .
CC1=NN(c2ccc(S(=O)(=O)O)cc2C)C(=O)C1 | 51 | . | .
COc1cc(OC)c2c(-c3ccccc3)cc(=O)oc2c1C(CCN1CCOCC1)c1ccc(N(C)C)cc1 (stereo not drawn) | 52 | . | .
Cc1ccc(S(=O)(=O)Nc2ccccc2F)cc1C(=O)NCc1ccco1 | -54* | 11 | 11
CCc1ccc(NC(=S)Nc2cccc3cnccc23)cc1 | 89 | . | .
CCOC(=O)CC1C(=O)NCCN1C(=O)c1sc2ccccc2c1Cl (stereo not drawn) | -260* | -2 | 12
SMILES | Apaf1 activ | Rh110 interf act | Apaf-1 act conf
CC(=O)N(C1=C(N2CCOCC2)C(=O)c2ccccc2C1=O)c1ccc(C(=O)O)cc1 | 59 | . | .
CC(C)C(=O)Nc1cccc(-c2cn3ccsc3n2)c1 | 67 | . | .
NC(=O)CC1Nc2cccc3cccc(c23)NC1=O (stereo not drawn) | 98 | . | .
COc1ccc(C(c2c(C)[nH]n(-c3ccccc3)c2=O)c2c(C)[nH]n(-c3ccccc3)c2=O)cc1OC | 97 | . | .
CCOC(=O)c1ccc(N=c2sc(C(=O)OC)cc(=O)n2CCCN2CCOCC2)cc1 | 2 | . | .
Cc1ccc(C)c(N2CCN(S(=O)(=O)c3cn(C)cn3)CC2)c1 | -78* | -4 | 8
Cc1cc(C)cc(NC(=S)Nc2cccc3cnccc23)c1 | 98 | . | .
O=C(Nc1ccccc1C(=O)N1CCN(Cc2ccccc2)CC1)c1ccccc1 | -95* | -15 | 8
Cc1cc(C)n(-c2cc(Cl)cc(Cl)c2)c(=O)c1C#N | -403* | 12 | 11
O=C1CN(C(=O)c2cnccn2)c2ccccc2N1 | -47* | 16 | 11
COc1cc([N+](=O)[O-])ccc1NC(=O)CN1CCc2cc(OC)c(OC)cc2C1 | 44 | . | .
COC(=O)c1c(NC(=O)c2ccc(OC(C)C)cc2)sc2c1CC(C)(C)NC2(C)C | 53 | . | .
COc1cccc(C(c2c(C)[nH]n(-c3ccccc3)c2=O)c2c(C)[nH]n(-c3ccccc3)c2=O)c1OC | 97 | . | .
CCC1Oc2ccccc2N(CC(=O)NC2CCCCC2C)C1=O (stereo not drawn) | -224* | 7 | 15
C#CCOCCOCCOCCNc1nc(N2CCN(C(=O)CCCCCCCCCCNC(=O)[C@H](CO)n3cc(CCCCCN)nn3)CC2)nc(N2CCN(C(=O)CCCCCCCCCCNC(=O)[C@H](CCCN=C(N)N)n3cc(C[C@@H](C)CC)nn3)CC2)n1 | 61 | . | .
